Source: PubChem BioAssay (several laboratories)
Shown are actives, neighbours in structure and some others; about 1.8% of the full set was active somewhere.
E coli Lon inh: inhibitors of E. coli Lon protease. purified E. coli Lon protease, fluorescence polarization. 360,000 compounds, 0.42% hits. inhibition, % at 7.94 µM. AID 602123; in the data active means inhibition above about 13%, passing the limit was not always enough;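 further: 0% = enzyme with probe and DMSO and 100% = no enzyme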
Target sequence (P0A9M0 whole entry, looked up): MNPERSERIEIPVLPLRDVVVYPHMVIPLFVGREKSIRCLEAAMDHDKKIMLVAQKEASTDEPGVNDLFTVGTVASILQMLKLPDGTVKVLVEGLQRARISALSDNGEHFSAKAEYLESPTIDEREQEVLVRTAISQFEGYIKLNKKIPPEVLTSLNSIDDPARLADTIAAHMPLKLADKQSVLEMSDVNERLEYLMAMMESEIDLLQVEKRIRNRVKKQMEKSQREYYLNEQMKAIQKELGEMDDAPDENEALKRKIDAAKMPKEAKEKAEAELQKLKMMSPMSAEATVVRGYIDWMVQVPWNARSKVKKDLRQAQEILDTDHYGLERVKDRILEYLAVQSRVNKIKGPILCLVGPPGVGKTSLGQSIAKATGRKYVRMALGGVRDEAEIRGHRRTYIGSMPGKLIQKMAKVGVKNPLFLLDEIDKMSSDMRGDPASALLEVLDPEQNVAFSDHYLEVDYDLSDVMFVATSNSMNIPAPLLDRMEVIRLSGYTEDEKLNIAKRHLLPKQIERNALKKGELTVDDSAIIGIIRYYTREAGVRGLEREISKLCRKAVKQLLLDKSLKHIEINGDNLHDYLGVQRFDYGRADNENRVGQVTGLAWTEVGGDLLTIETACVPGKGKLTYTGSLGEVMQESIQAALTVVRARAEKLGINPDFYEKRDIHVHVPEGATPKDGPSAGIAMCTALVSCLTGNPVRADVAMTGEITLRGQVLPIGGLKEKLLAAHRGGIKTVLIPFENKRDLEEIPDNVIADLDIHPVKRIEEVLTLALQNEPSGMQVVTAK
PREPL inhibitor: human PREPL enzyme inhibition; 320,000 compounds, 0.68% hits; inhibition, % at 5.96 µM; Q4J6C6; AID 2751; recombinant PREPL, fluorescence polarization activity-based probe; in the data active means inhibition above about 43%;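 further: 0% = enzyme with DMSO and 100% = wells lacking enzyme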
hiPSC survival: enhancers of human iPSC single-cell survival; hiPSC single-cell survival, ATPlite luminescence; 100% = ROCK inhibitor wells, 0% = DMSO; survival enhancement, % at 20 µM; 360,000 compounds, 0.044% hits; AID 602274; in the data active means survival enhancement above about 18%;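 further: cells exposed to compounds for 16 hours before the ATP read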
MT1-MMP act inh: inhibitors of human MT1-MMP activation; HT1080 RFP-PRO-GFP cells, GFP/RFP ratio fluorescence, overnight; percent of plate control window, DMSO zero; GFP/RFP ratio change, % at 20 µM; 360,000 compounds, 0.061% hits; AID 651647;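 active means GFP/RFP ratio change of at least 30% with cell ATP level not reduced by more than half and red fluorescence within 50% of control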
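Assay system: HT1080 cells carrying an RFP-PRO-GFP reporter | Dosing: Single dose of 20 µM compound, 1% DMSO final | Incubation: Cells overnight before dosing, compound overnight, 37 °C, 5% CO2 | Evaluation: GFP/RFP fluorescence ratio | Control set: DMSO and RFP-L50D-GFP cell wells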
Tb MetRS inh: Trypanosoma brucei MetRS inhibition; purified T. brucei MetRS, ATP depletion, Kinase-Glo luminescence; inhibition, % at 11.9 µM; 360,000 compounds, 0.4% hits; AID 624268;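 active means inhibition above a per-plate cutoff of the control wells' mean inhibition plus 3 SD, cut at about 5.5% in these data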;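 further: 0% = DMSO wells median and 100% = median of wells with control inhibitor compound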
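Measured by: Kinase-Glo luciferase luminescence reporting remaining unconsumed ATP. Material: purified T. brucei MetRS enzyme. Doses: 11.9 µM compound single dose, 0.9% DMSO. Medium: HEPES buffer containing pyrophosphatase, BSA, spermine, DTT. Times: 15 min preincubation, 2 h reaction, all 25 °C. Reagent: methionine, ATP and bulk E. coli tRNA.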
SKN-1 block: inhibitors of C. elegans SKN-1. C. elegans VP596 Pgst-4::GFP/RFP ratio, acrylamide-induced, 24 h. inhibition, % at 21.8 µM. 360,000 compounds, 0.49% hits. AID 624304;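 active means interference check ratio from 0.5 to 1.5 plus GFP to RFP signal ratio inhibition reaching or exceeding a fixed threshold, cut at about 30% in these data, passing the limit was not always enough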
eLon confirm: confirmation of E. coli Lon protease inhibitors | purified E. coli Lon, fluorescence polarization | inhibition, % at 7.94 µM | shares compounds with E coli Lon inh | 1,400 compounds, 31% hits; in the data active means inhibition above about 16%;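 further: 0% = enzyme with probe and DMSO and 100% = no enzyme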
The depositor's hits bear a star; nt = no result shown; + = active, no number.

SMILES	E coli Lon inh	PREPL inhibitor	hiPSC survival	MT1-MMP act inh	Tb MetRS inh	SKN-1 block	eLon confirm
Cn1nc([N+](=O)[O-])c(C(C#N)c2ccccn2)c(Cl)c1=O (centres undefined)	17*	2	-1	-7	0	12	12
Cc1noc(C)c1CCC(=O)NC1CCCN(Cc2ccc(CC(C)C)cc2)C1 (centres undefined)	-11	-5	0	4	0	7	nt
CCCc1cc(=O)n2nc(N3CCC(C(=O)N4CCN(c5cccc(OC)c5)CC4)CC3)sc2n1	24*	25	0	4	0	11	1
COc1cc(C)ccc1NC(=O)Cc1csc(NC(=O)Nc2ccccc2OC)n1	-3	-7	1	0	0	13	nt
O=C(Cc1ccc(Br)cc1)Nc1cccc(Cl)c1	-2	0	0	0	2	5	nt
CCOC(=O)C1(C(=O)OCC)CCN(S(=O)(=O)c2ccccc2)CC1	-10	nt	-2	-2	0	-10	nt
CC(C)(CN1CCc2ccccc2C1)NS(=O)(=O)c1ccc(Cl)cc1	17*	-25	0	1	0	0	13
COC(=O)CNC(=O)COc1ccccc1	-1	-3	8	-2	-1	1	nt
Cc1c2ccccc2nc2c(F)c(NC(C)C)c(F)c(F)c12	107*	0	-1	-50	0	12	194*
Cc1noc(-c2ccccc2)c1NC(=O)Nc1ccc2nc([C@H]3C[C@H](O)[C@@H](CO)O3)[nH]c2c1	17*	nt	2	7	0	13	2
O=C(NCc1ccccc1)C1=C[C@@H](c2csc3ccccc23)C[C@@H](OCCCCO)O1	nt	-6	nt	nt	nt	nt	nt
CN1C=CC2=C(C#N)C(N)C(C#N)(C#N)C(c3ccccc3)C2C1 (centres undefined)	17*	12	-3	-109	0	9	-31
O=C(CN1C(=O)COc2ccc(S(=O)(=O)N3CCOCC3)cc21)Nc1cccc(Cl)c1	19*	-1	-1	-1	1	13	1
CCCOc1ccccc1NC(=O)/C=C/c1ccc(OC)c(S(=O)(=O)N2CCOCC2)c1	-4	nt	2	2	0	2	nt
CCOC(=O)[C@]12CCC=C1N(Cc1ccc(Cl)cc1Cl)C(=O)[C@H](CC(=O)NCCCN1CCCC1=O)C2	-3	nt	0	3	-1	5	nt
c1ccc(CSc2n[nH]c(-c3ccco3)n2)cc1	-13	14	1	-5	-1	-31	nt
Cc1ccc(NC(=O)C2(C)CCN2C(=O)c2ccccc2CCc2ccccc2)cc1C (centres undefined)	-1	nt	-1	-3	-1	5	nt
O=C(C1=C[C@H](c2ccc(C(F)(F)F)cc2)C[C@H](OCCCCO)O1)N1CCN(Cc2ccccc2)CC1	0	21	-3	-2	0	5	nt
CC(=O)N1c2ccc(S(=O)(=O)N3CCCC(C(=O)NC4CCCC(C)C4C)C3)cc2CC1C (centres undefined)	-4	3	0	-4	0	9	nt
CN(C)CCCn1c2c3ccccc3ccc2c2oc(=O)c3ccccc3c21	+	nt	-5	-49	0	6	23*
CC(=O)Nc1cccc(NC(=O)CSc2nc(=O)n(CCN3CCOCC3)c3c2CCC3)c1	105*	9	0	0	0	11	-114
Cc1cccc(N2C(=O)c3cccc4c(N)ccc(c34)C2=O)c1	+	1	-1	-167	0	-121	+
Nc1cccc(N2C(=O)c3cccc4c(N)ccc(c34)C2=O)c1	+	-1	2	-70	1	-22	+
COc1ccc(CC(=O)NCCS(=O)(=O)N2CCN(c3ccc(F)cc3)CC2)cc1OC	-6	-34	0	3	0	-2	nt
O=c1c(/C=C(\O)c2ccc(F)cc2)nc2ccccc2n1-c1ccccc1	+	-5	0	-82	0	-91	-205
SMILES	E coli Lon inh	PREPL inhibitor	hiPSC survival	MT1-MMP act inh	Tb MetRS inh	SKN-1 block	eLon confirm
CC1=NN(C(N)=S)C(=O)C1N=Nc1ccccc1O (centres undefined)	19*	22	0	8	-1	-7	26*
C[C@H]1CN([C@@H](C)CO)C(=O)CCCn2nncc2CO[C@H]1CN(C)S(=O)(=O)c1cccc(F)c1	13*	nt	3	4	-2	10	-14
CC(=O)Oc1c(Cl)cc(Cl)cc1/C=C/c1ccc2ccccc2n1	1	12	-1	-265	-1	12	nt
Cc1c(CCOC(=O)CC23CC4CC(CC(C)(C4)C2)C3)sc[n+]1CC(=O)c1ccccc1	1	26	0	-9	-1	4	nt
CC(=O)Nc1ccc(NC(=O)C(C)OC(=O)c2ccc(S(=O)(=O)N3CCCCC3)cc2)cc1 (centres undefined)	67*	-10	-1	-6	0	-11	5
COc1ccc(C(=O)NCCc2ccccc2)cc1[N+](=O)[O-]	-7	8	0	2	0	-14	nt
c1ccc2c(c1)CCN(C1=Nc3cccc4cccc1c34)C2	35*	nt	-3	38	3	49*	106*
C=CCCC(=O)NC1CCCc2c1cnn2-c1ccccc1F (centres undefined)	29*	-4	0	5	3	1	2
CC(C)CC1C(=O)N(Cc2cn(CCC3OCCO3)nn2)CCS(=O)(=O)N1Cc1ccc(-c2ccc(Cl)c(Cl)c2)cc1 (centres undefined)	-5	nt	-1	0	-1	-3	nt
Cc1cccc(NC(=O)C2CCCN(S(=O)(=O)c3c(C)nn(C)c3C)C2)n1 (centres undefined)	12*	-6	-2	-3	0	2	-9
c1ccc(NC2=Nc3cccc4cccc2c34)cc1	-5	2	0	-11	0	-3	nt
O=C(COC(=O)/C=C/c1cccc(Cl)c1)Nc1cccc(S(=O)(=O)NC2=NCCC2)c1	-2	17	0	3	-1	18	nt
O=C(Cn1cnc2c(cnn2-c2ccc(F)cc2)c1=O)NCC1CCCO1 (centres undefined)	-8	0	-1	1	-1	5	nt
CCO[C@H]1OC(C(=O)N2CCN(Cc3ccccc3)CC2)=C[C@@H](C)[C@@H]1CCCO	28*	10	0	-2	0	0	5
CCCCN1C(=O)C(=O)N(CC(=O)N2CCc3ccccc32)C1=O	17*	-5	-1	-1	0	-2	-1
CCCCC1=CC2=C(c3ccco3)C(=O)C(C)(OC(=O)c3ccc(OC)cc3)C(=O)C2=CN1CCOC (centres undefined)	48*	7	3	-29	0	-1	12
Cc1cccc(NC(=S)NC(C)C(c2cccs2)N2CCN(C)CC2)c1C (centres undefined)	-1	34	0	-12	0	-8	nt
COc1ccccc1NS(=O)(=O)c1c(C(=O)N2CCCC2)c(C)n(C)c1C	-16	5	0	0	0	2	nt
Cc1ccc(CNS(=O)(=O)c2ccc3c(c2)NC(=O)C(C)S3)cc1 (centres undefined)	1	-2	0	1	0	-4	nt
Cc1c(CCOC(=O)c2ccccc2)sc[n+]1CC(=O)c1ccc(Br)cc1	1	13	0	-4	0	20	nt
COc1ccc2[nH]c(C)c(CCN(Cc3cccs3)C(=S)Nc3cccc(F)c3)c2c1	27*	15	0	-58	0	-6	10
